Data on ten compounds can be found in ChEMBL document CHEMBL1150214, “Isolation, synthesis, and structure-activity relationships of bioactive benzoquinones from Miconia lepidota from the Suriname rainforest” (J Nat Prod, 2001).

Assay [1] has as its system Saccharomyces cerevisiae. The experiment in a line: Antifungal activity against Saccharomyces cerevisiae 7 assessed as concentration required to generate kill-zone of 12 mm in diameter. It is filed as functional. A digest of the protocol:
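Mutant S. cerevisiae Sc-7 on an agar-based gel, incubated […] with samples. Kill-zone diameters measured; IC12 (µg/mL) is the concentration giving a 12 mm zone. Standard deviations come from three separate experiments.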

The subject of assay [2] is Saccharomyces cerevisiae. Description: Antifungal activity against Saccharomyces cerevisiae 1140 assessed as concentration required to generate kill-zone of 12 mm in diameter after 48 hrs. The assay is classed as functional. A digest of the protocol: (§1)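 Mutant S. cerevisiae strains on an agar-based gel, incubated 48 h with samples. Inhibition zones measured; IC12 (µg/mL) is the concentration producing a 12 mm diameter kill zone. Values with standard deviations come from three separate experiments.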

The subject of another assay is M109. Description: Cytotoxicity against mouse M109 cells. The assay is classed as functional, cell-based. A digest of the protocol:
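In vitro antitumor cytotoxicity in murine Madison Lung Carcinoma (M109) cells, run at Bristol-Myers Squibb; value given as IC50 in µg/mL.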

For assay [3], the system named is Saccharomyces cerevisiae. The experiment in a line: Antifungal activity against Saccharomyces cerevisiae 1138 assessed as concentration required to generate kill-zone of 12 mm in diameter after 48 hrs. The assay is classed as functional. A digest of the protocol:
as §1

For assay [4], the system named is Saccharomyces cerevisiae. Description: Antifungal activity against Saccharomyces cerevisiae 1353 assessed as concentration required to generate kill-zone of 12 mm in diameter after 48 hrs.
The subject of a further assay is A2780. Description: Cytotoxicity against human A2780 cells. It is filed as functional, cell-based.

In brackets after ≈: the same amount, converted by molar mass.

By IC50 is commonly meant the concentration that inhibits the measured activity by half. Higher therefore signals weaker potency. Turning to `CCCCCCCC1=CC(=O)C=C(OC)C1=O`, the Activity was 16 µg/mL in the assay on Saccharomyces cerevisiae [1], 130 µg/mL in the assay with Saccharomyces cerevisiae [2], 120 µg/mL in the assay with Saccharomyces cerevisiae [3] and 220 µg/mL in the assay with Saccharomyces cerevisiae [4]. Further, the IC50 in the assay with M109 stood at 10 µg/mL (≈ 42.3 µM); in the assay with A2780 it was 7.9 µg/mL (≈ 33.4 µM).
`COC1=CC(=O)C=C(Cc2ccccc2)C1=O`: the Activity in the assay with Saccharomyces cerevisiae [1] worked out at 180 µg/mL; with Saccharomyces cerevisiae [2], 420 µg/mL; with Saccharomyces cerevisiae [3], 460 µg/mL; in the assay on Saccharomyces cerevisiae [4], 590 µg/mL.
The matching figures for `CCCCC(O)C1=CC(=O)C=C(OC)C1=O` (centres undefined): 438 µg/mL, 430 µg/mL, 536 µg/mL and 577 µg/mL.
In the case of `CCCCCCCCCCCCCCCCCCCC1=CC(=O)C=C(OC)C1=O`, the Activity with Saccharomyces cerevisiae [1], in the assay with Saccharomyces cerevisiae [2], in the assay with Saccharomyces cerevisiae [3] and with Saccharomyces cerevisiae [4] was over 2000 µg/mL throughout.
Take `CCCCC1=CC(=O)C=C(OC)C1=O`: the Activity in the assay on Saccharomyces cerevisiae [1] came out at 80 µg/mL; with Saccharomyces cerevisiae [2] it was 150 µg/mL; in the assay on Saccharomyces cerevisiae [3], 220 µg/mL; in the assay with Saccharomyces cerevisiae [4] it was 210 µg/mL. Further, the half-inhibitory concentration (IC50) in the assay on A2780 was 3.2 µg/mL (≈ 16.5 µM).
Take `COC1=CC(=O)C=C(C)C1=O`: the Activity in the assay with Saccharomyces cerevisiae [1] was 530 µg/mL; with Saccharomyces cerevisiae [2], 630 µg/mL; with Saccharomyces cerevisiae [3] it was 580 µg/mL; in the assay on Saccharomyces cerevisiae [4] it was 830 µg/mL.
As for `CCC1=CC(=O)C=C(OC)C1=O`, the Activity with Saccharomyces cerevisiae [1] came to 220 µg/mL; with Saccharomyces cerevisiae [2] it was 140 µg/mL; in the assay with Saccharomyces cerevisiae [3], 200 µg/mL; with Saccharomyces cerevisiae [4], 233 µg/mL.
With `CCCCCCCCCCC1=CC(=O)C=C(OC)C1=O`, the Activity in the assay with Saccharomyces cerevisiae [1] stood at 3 µg/mL; with Saccharomyces cerevisiae [2], 380 µg/mL; with Saccharomyces cerevisiae [3], 380 µg/mL; in the assay on Saccharomyces cerevisiae [4], 380 µg/mL. Besides, in the assay on M109, the half-maximal inhibitory concentration (IC50) is 10 µg/mL (≈ 35.9 µM).
With NYSTATIN, the Activity in the assay on Saccharomyces cerevisiae [2] was found to be 13 µg/mL; in the assay with Saccharomyces cerevisiae [3], 14 µg/mL.
In the case of `CCCCCC1=CC(=O)C=C(OC)C1=O` [Primin], the Activity amounted to 48 µg/mL in the assay with Saccharomyces cerevisiae [1], 170 µg/mL with Saccharomyces cerevisiae [2], 240 µg/mL with Saccharomyces cerevisiae [3] and 285 µg/mL in the assay on Saccharomyces cerevisiae [4]. For the same compound, the values for the IC50 in the assay with M109 and in the assay with A2780 were 10 µg/mL (≈ 48 µM) and 2.9 µg/mL (≈ 13.9 µM), respectively.
